From ChEMBL document CHEMBL2384952, “Synthesis, antifungal and cytotoxic activities of 2-aryl-3-((piperidin-1-yl)ethyl)thiazolidinones” (Eur J Med Chem, 2013)
Values after ≈ are worked out from the molar mass of the structure shown.

Key:
[1] = system: Vero; experiment: Cytotoxicity against African green monkey Vero cells at 12.3 ug/mL by neutral red dye uptake assay relative to control; assay type: cell-based; conditions: chlorocebus sabaeus
Procedure, shortened: (§1)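 Vero cells (over 99% viable by trypan blue exclusion) were exposed to serial compound dilutions in E-MEM, with fresh E-MEM as negative control, for 72 h at 37 °C, 5% CO2. Cells were then given 3.3 mg/L neutral red for 2 h, and the dye was extracted with 50% ethanol/1% acetic acid. A540 was read, and viability was calculated as treated/control absorbance × 100.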

[2] = system: Vero; experiment: Cytotoxicity against African green monkey Vero cells at 197 ug/mL by neutral red dye uptake assay relative to control; assay type: cell-based; conditions: chlorocebus sabaeus; procedure, shortened: as §1
[3] = system: Vero; experiment: Cytotoxicity against African green monkey Vero cells at 1575 ug/mL by neutral red dye uptake assay relative to control; assay type: cell-based; conditions: chlorocebus sabaeus; procedure, shortened: as §1
[4] = system: Vero; experiment: Cytotoxicity against African green monkey Vero cells at 25 ug/mL by neutral red dye uptake assay relative to control; assay type: cell-based; conditions: chlorocebus sabaeus; procedure, shortened: as §1
[5] = system: Vero; experiment: Cytotoxicity against African green monkey Vero cells at 394 ug/mL by neutral red dye uptake assay relative to control; assay type: cell-based; conditions: chlorocebus sabaeus; procedure, shortened: as §1
[6] = system: Vero; experiment: Cytotoxicity against African green monkey Vero cells at 98 ug/mL by neutral red dye uptake assay relative to control; assay type: cell-based; conditions: chlorocebus sabaeus; procedure, shortened: as §1
[7] = system: Vero; experiment: Cytotoxicity against African green monkey Vero cells at 3150 ug/mL by neutral red dye uptake assay relative to control; assay type: cell-based; conditions: chlorocebus sabaeus; procedure, shortened: as §1
[8] = system: Candida albicans; experiment: Antifungal activity against Candida albicans after 48 hrs by CLSI M27A3 broth microdilution method; assay type: functional
Procedure, shortened: (§2)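 Yeasts were kept on Sabouraud dextrose agar and subcultured at 35 °C for at least 2 days. They were suspended in saline to McFarland 0.5 and diluted in RPMI. Ten successive dilutions were made from a 1.6 mg/mL DMSO stock per CLSI broth microdilution, then incubated at 37 °C for 48 h. Growth was read visually against a growth-control well, and MIC is the lowest concentration inhibiting growth.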

[9] = system: Candida parapsilosis; experiment: Antifungal activity against Candida parapsilosis after 48 hrs by CLSI M27A3 broth microdilution method; assay type: functional; conditions: Lodderomyces parapsilosis; procedure, shortened: as §2
[10] = system: Trichosporon asahii; experiment: Antifungal activity against Trichosporon asahii after 48 hrs by CLSI M27A3 broth microdilution method; assay type: functional; procedure, shortened: as §2
[11] = system: Meyerozyma guilliermondii; experiment: Antifungal activity against Candida guilliermondii after 48 hrs by CLSI M27A3 broth microdilution method; assay type: functional; procedure, shortened: as §2
[12] = system: Rhodotorula; experiment: Antifungal activity against Rhodotorula species after 48 hrs by CLSI M27A3 broth microdilution method; assay type: functional; procedure, shortened: as §2
[13] = system: Vero; experiment: Cytotoxicity against African green monkey Vero cells at 49 ug/mL by neutral red dye uptake assay relative to control; assay type: cell-based; conditions: chlorocebus sabaeus; procedure, shortened: as §1
[14] = system: Rhodotorula; experiment: Ratio of fluconazole MFC to compound MFC for Rhodotorula species; assay type: functional
[15] = system: Rhodotorula; experiment: Ratio of fluconazole MIC to compound MIC for Rhodotorula species; assay type: functional
[16] = system: Vero; experiment: Cytotoxicity against African green monkey Vero cells at 787 ug/mL by neutral red dye uptake assay relative to control; assay type: cell-based; conditions: chlorocebus sabaeus; procedure, shortened: as §1
[17] = system: Geotrichum; experiment: Antifungal activity against Geotrichum species after 48 hrs by CLSI M27A3 broth microdilution method; assay type: functional; procedure, shortened: as §2
[18] = system: Papiliotrema laurentii; experiment: Antifungal activity against Cryptococcus laurentii after 48 hrs by CLSI M27A3 broth microdilution method; assay type: functional; procedure, shortened: as §2

`O=C1CSC(c2cccc([N+](=O)[O-])c2)N1CCN1CCCCC1` (stereo not given) was tested, and the Cell viability [1] was 100%, the Cell viability [2] was 75% and the Cell viability [3] was 7%. For the same molecule, the Cell viability [4] was 100%, the Cell viability [5] was 60% and the Cell viability [6] was 94%. The Cell viability [7] was 2%, the MFC [8] was 50 µg/mL (≈ 149 µM) and the MIC [8] was 50 µg/mL (≈ 149 µM). The MFC [9] was 100 µg/mL (≈ 298 µM), the MIC [9] was 100 µg/mL (≈ 298 µM) and the MFC [10] was > 400 µg/mL. For the same molecule, the MIC [10] was > 400 µg/mL, the MFC [11] was 100 µg/mL (≈ 298 µM) and the MIC [11] was 100 µg/mL (≈ 298 µM). For the same molecule, the MFC [12] was 16.5 µg/mL (≈ 49.2 µM), the MIC [12] was 16.5 µg/mL (≈ 49.2 µM) and the Cell viability [13] was 100%. The Ratio [14] was 1.6, the Ratio [15] was 1.6 and the Cell viability [16] was 15%. For the same molecule, the MFC [17] was 100 µg/mL (≈ 298 µM), the MIC [17] was 100 µg/mL (≈ 298 µM) and the MFC [18] was 100 µg/mL (≈ 298 µM). It also gave an MIC [18] of 100 µg/mL (≈ 298 µM).
